Activity calls are given as the source filed them. The calls are words filed in the database; no cut-off is given here.
Tests used:
[1] = system: Streptococcus intermedius; test: Antimicrobial activity against Streptococcus intermedius SI006 biofilm harboring luxS mutant gene assessed as biofilm bacterial count at 0.15 ug/ml (Rvb =310.8 +/- 17.10 10^5 CFU/ml); assay type: functional
[2] = system: Streptococcus intermedius; test: Antimicrobial activity against Streptococcus intermedius NCTC 11324 biofilm assessed as biofilm bacterial count at 0.20 ug/ml (Rvb =402.9 +/- 26.88 10^5 CFU/ml); assay type: functional
[3] = system: Streptococcus intermedius; test: Antimicrobial activity against Streptococcus intermedius SI006 biofilm harboring luxS mutant gene assessed as biofilm bacterial count at 0.10 ug/ml in presence of 0.8 nM autoinducer 4,5-dihydroxy-2,3-pentanedione (Rvb =413.7 +/- 24.47 10^5 CFU/ml); assay type: functional
[4] = system: Streptococcus intermedius; test: Antimicrobial activity against Streptococcus intermedius NCTC 11324 planktonic cells assessed as bacterial count at 0.30 ug/ml (Rvb =756.9 +/- 62.98 10^8 CFU/ml); assay type: functional
Summary of the method: (§1)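 Planktonic wild-type cells were inoculated at ≈4 × 10^5 CFU/ml in TSB in ultra-low-binding plates. Media were without or with ampicillin (0.02 to 0.14 μg/ml), ciprofloxacin (0.10 to 0.35 μg/ml) or tetracycline (0.03 to 0.20 μg/ml). After 12 h at 37°C in 5% CO2 aerobic air, CFU were counted, run in parallel with the BacTiter-Glo ATP assay. Experiments were done three times in two parallels.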

[5] = system: Streptococcus intermedius; test: Antimicrobial activity against Streptococcus intermedius SI006 planktonic cells harboring luxS mutant gene assessed as bacterial count at 0.35 ug/ml in presence of 0.8 nM autoinducer 4,5-dihydroxy-2,3-pentanedione (Rvb =768.6 +/- 46.24 10^8 CFU/ml); assay type: functional
[6] = system: Streptococcus intermedius; test: Antimicrobial activity against Streptococcus intermedius SI006 biofilm harboring luxS mutant gene assessed as biofilm bacterial count at 0.20 ug/ml (Rvb =310.8 +/- 17.10 10^5 CFU/ml); assay type: functional
[7] = system: Streptococcus intermedius; test: Antimicrobial activity against Streptococcus intermedius SI006 planktonic cells harboring luxS mutant gene assessed as bacterial count at 0.25 ug/ml (Rvb =708.1 +/- 47.64 10^8 CFU/ml); assay type: functional
[8] = system: Streptococcus intermedius; test: Antimicrobial activity against Streptococcus intermedius SI006 planktonic cells harboring luxS mutant gene assessed as bacterial count at 0.20 ug/ml in presence of 0.8 nM autoinducer 4,5-dihydroxy-2,3-pentanedione (Rvb =768.6 +/- 46.24 10^8 CFU/ml); assay type: functional
[9] = system: Streptococcus intermedius; test: Antimicrobial activity against Streptococcus intermedius NCTC 11324 assessed as growth inhibition at 0.5 ug/ml; assay type: functional
Summary of the method: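 Broth microdilution MIC in ultra-low-binding 96-well plates, inoculum ≈4 × 10^5. Growth was read at 595 nm, and the MIC was taken as the lowest antibiotic concentration inhibiting growth.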

[10] = system: Streptococcus intermedius; test: Antimicrobial activity against Streptococcus intermedius NCTC 11324 biofilm assessed as biofilm bacterial count at 0.15 ug/ml (Rvb =402.9 +/- 26.88 10^5 CFU/ml); assay type: functional
[11] = system: Streptococcus intermedius; test: Antimicrobial activity against Streptococcus intermedius SI006 planktonic cells harboring luxS mutant gene assessed as bacterial count at 0.35 ug/ml (Rvb =708.1 +/- 47.64 10^8 CFU/ml); assay type: functional
[12] = system: Streptococcus intermedius; test: Antimicrobial activity against Streptococcus intermedius NCTC 11324 planktonic cells assessed as bacterial count at 0.25 ug/ml (Rvb =756.9 +/- 62.98 10^8 CFU/ml); assay type: functional; summary of the method: as §1
[13] = system: Streptococcus intermedius; test: Antimicrobial activity against Streptococcus intermedius NCTC 11324 biofilm assessed as biofilm bacterial count at 0.10 ug/ml (Rvb =402.9 +/- 26.88 10^5 CFU/ml); assay type: functional
[14] = system: Streptococcus intermedius; test: Antimicrobial activity against Streptococcus intermedius NCTC 11324 planktonic cells assessed as bacterial count at 0.20 ug/ml (Rvb =756.9 +/- 62.98 10^8 CFU/ml); assay type: functional; summary of the method: as §1
[15] = system: Streptococcus intermedius; test: Antimicrobial activity against Streptococcus intermedius SI006 planktonic cells harboring luxS mutant gene assessed as bacterial count at 0.30 ug/ml in presence of 0.8 nM autoinducer 4,5-dihydroxy-2,3-pentanedione (Rvb =768.6 +/- 46.24 10^8 CFU/ml); assay type: functional
[16] = system: Streptococcus intermedius; test: Antimicrobial activity against Streptococcus intermedius SI006 planktonic cells harboring luxS mutant gene assessed as bacterial count at 0.25 ug/ml in presence of 0.8 nM autoinducer 4,5-dihydroxy-2,3-pentanedione (Rvb =768.6 +/- 46.24 10^8 CFU/ml); assay type: functional
[17] = system: Streptococcus intermedius; test: Antimicrobial activity against Streptococcus intermedius NCTC 11324 assessed as biofilm formation at 0.10 to 0.25 ug/ml; assay type: functional, organism-based
Summary of the method: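 Wild-type NCTC 11324 was grown overnight in TSB and inoculated into TSB with ampicillin (0.02 to 0.10 μg/ml), ciprofloxacin (0.10 to 0.28 μg/ml) or tetracycline (0.05 to 0.30 μg/ml), added at time zero. Wells held plastic coverslips and were incubated 12 h at 37°C in 5% CO2 aerobic air. Biofilm was measured as described previously. Experiments were done three times in three parallels.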

[18] = system: Streptococcus intermedius; test: Antimicrobial activity against Streptococcus intermedius SI006 biofilm harboring luxS mutant gene assessed as biofilm bacterial count at 0.10 ug/ml (Rvb =310.8 +/- 17.10 10^5 CFU/ml); assay type: functional
[19] = system: Streptococcus intermedius; test: Antimicrobial activity against Streptococcus intermedius NCTC 11324 planktonic cells assessed as bacterial count at 0.35 ug/ml (Rvb =756.9 +/- 62.98 10^8 CFU/ml); assay type: functional
[20] = system: Streptococcus intermedius; test: Antimicrobial activity against Streptococcus intermedius SI006 biofilm harboring luxS mutant gene assessed as biofilm bacterial count at 0.20 ug/ml in presence of 0.8 nM autoinducer 4,5-dihydroxy-2,3-pentanedione (Rvb =413.7 +/- 24.47 10^5 CFU/ml); assay type: functional
[21] = system: Streptococcus intermedius; test: Antimicrobial activity against Streptococcus intermedius SI006 planktonic cells harboring luxS mutant gene assessed as bacterial count at 0.30 ug/ml (Rvb =708.1 +/- 47.64 10^8 CFU/ml); assay type: functional

SMILES: O=C(O)c1cn(C2CC2)c2cc(N3CCNCC3)c(F)cc2c1=O [CIPROFLOXACIN]
- CFU [1]: 333 ×10⁵ /ml
- CFU [2]: 577.2 ×10⁵ /ml
- CFU [3]: 814.7 ×10⁵ /ml
- CFU [4]: 3.12 ×10⁸ /ml
- CFU [5]: 2.3 ×10⁸ /ml
- CFU [6]: 131 ×10⁵ /ml
- CFU [7]: 1.16 ×10⁸ /ml
- CFU [8]: 5.3 ×10⁸ /ml
- Activity [9]: 0.5 µg/mL
- CFU [10]: 663.8 ×10⁵ /ml
- CFU [11]: 0.4 ×10⁸ /ml
- CFU [12]: 5.14 ×10⁸ /ml
- CFU [13]: 768.1 ×10⁵ /ml
- CFU [14]: 5.87 ×10⁸ /ml
- CFU [15]: 3.1 ×10⁸ /ml
- CFU [16]: 4.72 ×10⁸ /ml
- Activity [17]: inactive
- CFU [18]: 324.1 ×10⁵ /ml
- CFU [19]: 2.6 ×10⁸ /ml
- CFU [20]: 519.5 ×10⁵ /ml
- CFU [21]: 0.74 ×10⁸ /ml

Reference: ChEMBL document CHEMBL1649212, “AI-2/LuxS is involved in increased biofilm formation by Streptococcus intermedius in the presence of antibiotics” (2009)
